Reference: ChEMBL document CHEMBL1142845, “Synthesis, stability, and implications of phosphothioate agonists of sphingosine-1-phosphate receptors” (Bioorg Med Chem Lett, 2005)
“And” between values parts separate entries of the source, which are not always exact repeats. Equal values may be shown once.

Assay: Effective concentration required for [35S]GTP-gamma-S binding towards Sphingosine 1-phosphate receptor G-protein complex expressed in HEK293T cells
Format: functional, cell-based, Homo sapiens
Settings: hek-293t
Outline: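 Agonist-stimulated [35S]GTPγS binding was measured on individual S1P receptor–G-protein complexes overexpressed in HEK293T cells. EC50 values were taken from ligand-dependent binding, and efficacy was expressed as a percentage of the S1P maximal effect at each receptor.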

EC50	Structure (SMILES)
20 nM	CCCCCCCCc1ccc(NC(=O)[C@@H](N)[C@@H](C)OP(=O)(O)O)cc1
910 nM and 2800 nM and 8700 nM	CCCCCCCCc1ccc(CC[C@@H](N)CO)cc1
1700 nM and 490 nM	CCCCCCCCc1ccc(NC(=O)[C@@H](N)[C@@H](C)O)cc1
